Data on 18 compounds can be found in ChEMBL document CHEMBL1649368, “Novel isatinyl thiosemicarbazones derivatives as potential molecule to combat HIV-TB co-infection” (Eur J Med Chem, 2011).

The EC50 is the concentration at which the effect is half-maximal. As a reminder, the CC50 is the concentration at which the toxic effect on the cells reaches its halfway point. Low values mean greater toxicity to the cells, high ones lower toxicity to the cells. As usually defined, the MIC is the lowest concentration that inhibits growth of the organism. As a reminder, the inhibition is the change of the read-out against control, counted positive when it falls.

For data set [1], the system named is Human immunodeficiency virus 1. The data set is described as follows: Antiviral activity against HIV1 3B infected in human MT4 cells assessed as protection against virus-induced cytopathogenicity after 5 days by microtiter plate analysis. In kind it is functional, organism-based. The conditions noted are these: Human immunodeficiency virus 1, 3B, MT4, 120 h. The method, boiled down: (§1)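 MT-4 cells were grown in RPMI-1640 DM with 10% heat-inactivated calf serum and gentamicin. HIV-1 IIIB (100 CCID50) or mock infection was run in parallel with compounds in triplicate, at 37 °C and 5% CO2 for 5 days. Viability was read by MTT spectrophotometry. EC50 was the 50% reduction in virus cytopathic effect; CC50 was the 50% loss of mock-infected cell viability.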
(In general: Protection from cytopathic effect is a common read-out in antiviral testing.)

Data set [2] can be described thus: Cytotoxicity against human MT4 cells after 5 days by spectrophotometry. In kind it is cell-based. The method, boiled down:
as §1

Data set [3] deals with Mycobacterium tuberculosis. The data set is described as follows: Antimycobacterial activity against Mycobacterium tuberculosis H37Ra by agar dilution method. In kind it is functional. The method, boiled down: (§2)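 Log-phase MTB was tested by agar dilution on Middlebrook 7H11 with OADC, following NCCLS guidance. MIC was the lowest concentration giving complete growth inhibition, determined in triplicate.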
Background: In agar dilution, organisms are placed on agar that contains the substance at set levels.

The subject of data set [4] is Mycobacterium tuberculosis. The data set is described as follows: Antimycobacterial activity against Mycobacterium tuberculosis H37Ra assessed as inhibition of bacterial growth in log phase by agar dilution method. In kind it is functional. In a few lines:
as §2

Data set [5] relates to Mycobacterium tuberculosis. The data set is described as follows: Antimycobacterial activity against Mycobacterium tuberculosis H37Ra assessed as inhibition of bacterial growth in dormant phase. The data set is classed as functional. In a few lines:
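MTB grown in 7H9 with glycerol, OADC and Tween 80 at 37 °C with rolling to OD600 ~0.6, then washed and held in PBS 6 weeks at 37 °C. Starved cells (~1×10^7 in 1 mL PBS) were exposed to compounds in DMSO at various concentrations for 7 days with shaking. After washing, dilutions were plated on antibiotic-free 7H11 and counted after 4 weeks. MIC was complete growth inhibition, in triplicate.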

Data set [6] deals with T1, Isocitrate lyase (Mycobacterium tuberculosis) (UniProt P9WKK7).
T1 sequence (whole entry): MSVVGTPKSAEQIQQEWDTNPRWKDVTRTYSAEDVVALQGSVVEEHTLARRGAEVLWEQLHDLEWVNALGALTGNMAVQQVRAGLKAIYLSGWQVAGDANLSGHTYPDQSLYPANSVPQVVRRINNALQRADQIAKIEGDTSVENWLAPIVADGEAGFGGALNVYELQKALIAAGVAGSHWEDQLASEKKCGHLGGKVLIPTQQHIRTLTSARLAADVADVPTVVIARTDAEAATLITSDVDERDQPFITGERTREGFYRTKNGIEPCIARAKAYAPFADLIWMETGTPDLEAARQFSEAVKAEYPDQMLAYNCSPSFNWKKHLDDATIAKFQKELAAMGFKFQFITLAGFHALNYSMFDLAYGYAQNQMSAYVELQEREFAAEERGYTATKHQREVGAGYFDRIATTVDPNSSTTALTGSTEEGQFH
The data set is described as follows: Inhibition of Mycobacterium tuberculosis isocitrate lyase […]. In a few lines:
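Isocitrate lyase activity was measured at 37 °C as glyoxylate-phenylhydrazone formation from isocitrate with phenylhydrazine, MgCl2 and 2-mercaptoethanol in potassium phosphate buffer. After 10 min the mixture was diluted and absorbance read at 324 nm. Test compounds were added from a 10 mM solution; the 3-nitropropionic acid reference came from a 100 mM solution. % inhibition = (control − test)/control × 100.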

Converted amounts (≈) assume the structure as drawn.

For `O=C1/C(=N\NC(=S)NO)c2cc(Cl)ccc2N1CN1CCN(c2ccc(Cl)cc2)CC1`, the concentration giving a half-maximal response (EC50) in data set [1] was 11.1 µM. Also, the CC50 at 120 h in data set [2] worked out at 268 µM. This compound also had an MIC in data set [3] of 13 µM (≈ 6.25 µg/mL).
For `CONC(=S)N/N=C1\C(=O)N(CN2CCN(c3ccccc3)CC2)c2ccc(F)cc21`, the EC50 in data set [1] was 18.1 µM. Further, it took 227 µM to reach half-maximal cytotoxicity in data set [2] (CC50 at 120 h). In data set [3], this compound showed an MIC of 7.07 µM (≈ 3.13 µg/mL).
With `CONC(=S)N/N=C1\C(=O)N(CN2CCN(c3c(F)cc4c(=O)c(C(=O)O)cn(C5CC5)c4c3OC)CC2C)c2ccc(C)cc21` (centres undefined), the MIC in data set [4] amounted to 0.31 µM (≈ 0.202 µg/mL); in data set [5], 17.8 µM (≈ 11.6 µg/mL); in data set [3], 0.31 µM (≈ 0.202 µg/mL). For the same compound, the EC50 in data set [1] was found to be 1.86 µM. The compound further displayed a CC50 at 120 h in data set [2] of 154 µM.
For `CCn1cc(C(=O)O)c(=O)c2cc(F)c(N3CCN(CN4C(=O)/C(=N\NC(=S)NOC)c5cc(F)ccc54)CC3)cc21`, the figures for the MIC in data set [4], in data set [5] and in data set [3] were 4.25 µM (≈ 2.55 µg/mL), 17 µM (≈ 10.2 µg/mL) and 0.67 µM (≈ 0.402 µg/mL), respectively. The EC50 in data set [1] is 10.5 µM. Also, the midpoint of cytotoxicity in data set [2], the CC50 at 120 h, lay at 144 µM.
Regarding `O=C1/C(=N\NC(=S)NO)c2cc(Cl)ccc2N1CN1CCOCC1`, the concentration for a half-maximal effect (EC50) in data set [1] was found to be 35.1 µM. In addition, the CC50 at 120 h in data set [2] came out at 348 µM. Further, inhibition of growth in data set [3] (MIC) required 6.11 µM (≈ 2.26 µg/mL).
On the same counts, the results for `CCn1cc(C(=O)O)c(=O)c2cc(F)c(N3CCN(CN4C(=O)/C(=N\NC(=S)NO)c5cc(C)ccc54)CC3)cc21` are 16.9 µM, 327 µM and 1.34 µM (≈ 0.779 µg/mL).
As to `COc1c(N2CCN(CN3C(=O)/C(=N\NC(=S)NO)c4cc(C)ccc43)C(C)C2)c(F)cc2c(=O)c(C(=O)O)cn(C3CC3)c12` (centres undefined), the EC50 in data set [1] was determined as 11.1 µM. The compound also returned a CC50 at 120 h in data set [2] of 276 µM. In data set [3], this compound came in with an MIC of 0.63 µM (≈ 0.402 µg/mL).
On the same counts, the results for `COc1ccc(N2CCN(CN3C(=O)/C(=N\NC(=S)NO)c4cc(Cl)ccc43)CC2)cc1` are 21.3 µM, 279 µM and 13.2 µM (≈ 6.25 µg/mL).
On the same counts, the results for `CONC(=S)N/N=C1\C(=O)N(CN2CCN(c3ccc(OC)cc3)CC2)c2ccc(Cl)cc21` are 13.1 µM, 221 µM and 12.8 µM (≈ 6.25 µg/mL).
On the same counts, the results for `Cc1ccc2c(c1)/C(=N/NC(=S)NO)C(=O)N2CN1CCOCC1` are 93.6 µM, 572 µM and 8.96 µM (≈ 3.13 µg/mL).
On to `CONC(=S)N/N=C1\C(=O)N(CN2CCN(c3cc4c(cc3F)c(=O)c(C(=O)O)cn4C3CC3)CC2)c2ccc(Cl)cc21`, for which, in data set [1], the EC50 turned out to be 11 µM. This compound also showed a CC50 at 120 h in data set [2] of 143 µM. In data set [3], the MIC stood at 0.64 µM (≈ 0.402 µg/mL).
The corresponding values for `CCN(CC)CN1C(=O)/C(=N\NC(=S)NO)c2cc(C)ccc21` are 57.6 µM, 534 µM and 11.8 µM (≈ 3.97 µg/mL).
The corresponding values for `COc1c(N2CCN(CN3C(=O)/C(=N\NC(=S)NO)c4cc(F)ccc43)C(C)C2)c(F)cc2c(=O)c(C(=O)O)cn(C3CC3)c12` (centres undefined) are 4.18 µM, 206 µM and 0.16 µM (≈ 0.103 µg/mL).
The corresponding values for `CCN(CC)CN1C(=O)/C(=N\NC(=S)NOC)c2cc(F)ccc21` are 29.7 µM, 490 µM and 4.41 µM (≈ 1.56 µg/mL).
As for `O=C1/C(=N\NC(=S)NO)c2cc(F)ccc2N1CN1CCOCC1`, the EC50 in data set [1] turned out to be 61.4 µM. Further, in data set [2], the CC50 at 120 h was determined as 465 µM. It took 4.41 µM (≈ 1.56 µg/mL) to inhibit growth in data set [3] (MIC).
`CONC(=S)N/N=C1\C(=O)N(CN2CCN(c3cc4c(cc3F)c(=O)c(C(=O)O)cn4C3CC3)CC2)c2ccc(C)cc21` displayed an inhibition in data set [6] of 63.4%. In data set [1], the EC50 amounted to 9.22 µM. In data set [2], this compound registered a cytotoxic concentration (CC50) at 120 h of 232 µM. In data set [3], inhibition of growth (MIC) required 0.66 µM (≈ 0.401 µg/mL).
For the compound `CCN(CC)CN1C(=O)/C(=N\NC(=S)NO)c2cc(Cl)ccc21`, the EC50 in data set [1] was found to be 121 µM. In data set [2], the CC50 at 120 h came out at 562 µM. In data set [3], this compound gave an MIC of 70.3 µM (≈ 25 µg/mL).
Consider `CCn1cc(C(=O)O)c(=O)c2cc(F)c(N3CCN(CN4C(=O)/C(=N\NC(=S)NO)c5cc(Cl)ccc54)C(C)C3)c(F)c21` (centres undefined), for which the concentration giving a half-maximal response (EC50) in data set [1] was 23.2 µM. This compound also yielded a CC50 at 120 h in data set [2] of 209 µM. In addition, the MIC in data set [3] turned out to be 1.23 µM (≈ 0.78 µg/mL).
